Experiments:
[1] = tested on: other GPCRs; test: GPCR selectivity assays, cardiovascular receptor safety panel; format: binding, human; details: tested up to 30 µmol/L
[2] = molecular target: T1, human APJ (Homo sapiens, UniProt P35414); test: cAMP inhibition assay, HEK293 ZF cells; format: cell-based
T1 sequence (P35414 1-380): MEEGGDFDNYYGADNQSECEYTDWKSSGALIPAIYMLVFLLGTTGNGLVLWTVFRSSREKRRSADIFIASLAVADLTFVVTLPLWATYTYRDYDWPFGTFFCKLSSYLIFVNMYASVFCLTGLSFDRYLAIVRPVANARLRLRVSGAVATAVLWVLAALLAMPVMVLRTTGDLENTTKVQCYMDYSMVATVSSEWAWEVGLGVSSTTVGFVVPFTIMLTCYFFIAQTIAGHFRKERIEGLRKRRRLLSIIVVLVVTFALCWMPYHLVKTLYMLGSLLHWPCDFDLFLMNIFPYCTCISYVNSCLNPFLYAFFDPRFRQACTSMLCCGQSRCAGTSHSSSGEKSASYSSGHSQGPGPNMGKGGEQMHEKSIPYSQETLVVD

[3] = molecular target: T1, human APJ; test: BRET-based biosensor assays; format: cell-based
[4] = tested on: instrumented anesthetized rats; test: Acute hemodynamics, 15-min IV infusion of BMS-986224; format: in vivo, rat; details: for CO percentage change from baseline / SV percentage change from baseline: 15 min
How it was run: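 Male Sprague-Dawley rats (≥250 g), anesthetized and surgically instrumented, received a 15-min IV infusion of test compound at 1, 10 or 100 μg/kg per min, then a 15-min washout. Vehicle-infused rats served as comparison. SV, CO, dP/dtmax, HR and mean arterial pressure were expressed as percentage change from baseline. Plasma exposure was sampled at each dose.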

[5] = Plasma exposure during and after IV infusion, anesthetized cannulated rats; format: in vivo, rat
[6] = tested on: RHR (renal hypertensive rat) model; test: RHR model, subcutaneous infusion via osmotic minipump; format: in vivo; details: SC infusion
How it was run: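 Renal hypertensive rats (male Sprague-Dawley) received test compound for 10 days by subcutaneous osmotic minipump. The low dose targeted a steady-state plasma level of ≈100 nmol/L; the high dose targeted ≈10-fold more. SV, CO and diastolic parameters were assessed by echocardiography, with cardiac fibrosis and heart weight also scored. One-way ANOVA with Tukey or Dunnett tests was used.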

[7] = tested on: RHR (renal hypertensive rat) model; test: RHR model, oral BID study; format: in vivo
[8] = tested on: RHR (renal hypertensive rat) model; test: RHR model, oral QD study; format: in vivo; details: both doses (0.06 and 0.2 mg/kg)
[9] = Plasma concentrations of BMS-986224 in the RHR studies; format: in vivo, rat; details: for steady-state plasma concentration: SC 10-day infusion
How it was run: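 Renal hypertensive rat model in male Sprague-Dawley rats. Dosing was either a 10-day SC infusion by osmotic minipump or oral BID dosing at 0.1 and 1 mg/kg. The SC low dose targeted a steady-state level of ≈100 nmol/L, and the high dose targeted ≈10-fold more. The oral doses targeted ≈200 nmol/L at peak or trough. Peak, trough and steady-state plasma levels were measured, and AUC(0–24) was derived.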

[10] = tested on: instrumented anesthetized rats; test: Acute hemodynamics, dobutamine single dose 15-min IV infusion; format: in vivo, rat; details: 1 μg/kg/min IV, N=8
How it was run: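 Male Sprague-Dawley rats (≥250 g), anesthetized and surgically instrumented; test agents given as a 15-min IV infusion followed by a 15-min washout. Cardiac output and heart rate were expressed as percentage change from baseline during and after infusion. Paired Student t test was used for significance.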

[11] = 40 mg/kg/day SC infusion, BID study

SMILES: CCOCc1nc(O)c(-c2nnc(Cc3ccc(Cl)cn3)o2)c(O)c1-c1c(OC)cccc1OC [BMS-986224]
- binding/activity at other GPCRs [1]: did not bind other GPCRs
- EC50 [2]: 0.02 ± 0.02 nM
- signaling bias relative to (Pyr1) apelin-13 [3]: lack of bias
- relative activity vs (Pyr1) apelin-13, ΔLog (RA) ([3]; ratio of Ymax and EC50, each signaling readout): > 0
- CO percentage change from baseline ([4]; 1 μg/kg/min IV): 8.2%
- SV percentage change from baseline ([4]; 1 μg/kg/min IV): 6.0%
- decrease in mean arterial pressure from baseline ([4]; 10 μg/kg per minute, P<0.001 versus vehicle): 1.9%
- CO percentage change from baseline ([4]; 10 μg/kg/min IV): 15.4%
- SV percentage change from baseline ([4]; 10 μg/kg/min IV): 12.6%
- CO percentage change from baseline ([4]; 100 μg/kg/min IV): 15.9%
- SV percentage change from baseline ([4]; 100 μg/kg/min IV): 12.3%
- maximum increase in CO ([4]; 15-min IV infusion): ≈ 15%
- maximum effective dose ([4]; based on the increases in CO): 10 μg/kg per minute
- minimum effective dose ([4]; based on the increases in CO): 1 μg/kg per minute
- Plasma exposure ([5]; 1 μg/kg per minute IV): 95 ± 5 nmol/L
- free plasma concentration at the minimum effective dose ([5]; adjusted for protein binding, 1 μg/kg per minute): 2 nM
- other measured parameters (diastolic parameters, cardiac fibrosis, heart weight) [6]: without affecting
- SV and CO ([6]; high dose 3 mg/kg/day, 3 mg/kg/day): not noted
- LV mass or EF vs vehicle ([7]; oral BID, trough): no significant differences
- SV and CO [8]: increased
- steady-state plasma concentration ([9]; HD): 2686 nmol/L
- steady-state plasma concentration ([9]; low dose): 102 nmol/L
- area under the plasma drug concentration−time curve (0–24) ([9]; oral 0.1 mg/kg BID): 3.42 µM·h
- peak plasma concentration ([9]; oral 0.1 mg/kg BID): 205 ± 11 nmol/L
- trough plasma concentration ([9]; oral 0.1 mg/kg BID): 25 ± 4 nmol/L
- area under the plasma drug concentration−time curve (0–24) ([9]; oral 1 mg/kg BID): 34.3 µM·h
- peak plasma concentration ([9]; oral 1 mg/kg BID): 2095 ± 161 nmol/L
- trough plasma concentration ([9]; oral 1 mg/kg BID): 302 ± 29 nmol/L

SMILES: CC(CCc1ccc(O)cc1)NCCc1ccc(O)c(O)c1 (centres unmarked) [Dobutamine]
- Cardiac output % change from baseline [10]: 11.2%

SMILES: CCOC(=O)[C@H](CCc1ccccc1)N[C@@H](C)C(=O)N1CCC[C@H]1C(=O)O [Enalapril]
- LV end-diastolic volume vs vehicle [7, 11]: increased
- LV mass, heart weight, and EF vs vehicle [7, 11]: reduced
- SV, CO, and HR vs vehicle [7, 11]: without significant effect

Source: article PMC7982131 (Circulation. Heart Failure, 2021)
